From ChEMBL document CHEMBL2424521, “Long-lasting inhibition of EGFR autophosphorylation in A549 tumor cells by intracellular accumulation of non-covalent inhibitors” (Bioorg Med Chem Lett, 2013) come the findings set out here.

The source made the active and inactive calls. No cut-off for these calls is given here.

The nature of data set [1]: Percentage unbound in human A549 cells at 1 uM after 4 hrs by equilibrium dialysis method. The class given is ADME, cell-based.
In data set [2] the target is T1, Epidermal growth factor receptor (Homo sapiens, UniProt P00533). Briefly: Inhibition of wild type EGFR autophosphorylation in human A549 cells incubated for 1 hr followed by compound washout measured after 8 hrs by Western blot analysis. The class given is cell-based.
T1 sequence (P00533 whole entry): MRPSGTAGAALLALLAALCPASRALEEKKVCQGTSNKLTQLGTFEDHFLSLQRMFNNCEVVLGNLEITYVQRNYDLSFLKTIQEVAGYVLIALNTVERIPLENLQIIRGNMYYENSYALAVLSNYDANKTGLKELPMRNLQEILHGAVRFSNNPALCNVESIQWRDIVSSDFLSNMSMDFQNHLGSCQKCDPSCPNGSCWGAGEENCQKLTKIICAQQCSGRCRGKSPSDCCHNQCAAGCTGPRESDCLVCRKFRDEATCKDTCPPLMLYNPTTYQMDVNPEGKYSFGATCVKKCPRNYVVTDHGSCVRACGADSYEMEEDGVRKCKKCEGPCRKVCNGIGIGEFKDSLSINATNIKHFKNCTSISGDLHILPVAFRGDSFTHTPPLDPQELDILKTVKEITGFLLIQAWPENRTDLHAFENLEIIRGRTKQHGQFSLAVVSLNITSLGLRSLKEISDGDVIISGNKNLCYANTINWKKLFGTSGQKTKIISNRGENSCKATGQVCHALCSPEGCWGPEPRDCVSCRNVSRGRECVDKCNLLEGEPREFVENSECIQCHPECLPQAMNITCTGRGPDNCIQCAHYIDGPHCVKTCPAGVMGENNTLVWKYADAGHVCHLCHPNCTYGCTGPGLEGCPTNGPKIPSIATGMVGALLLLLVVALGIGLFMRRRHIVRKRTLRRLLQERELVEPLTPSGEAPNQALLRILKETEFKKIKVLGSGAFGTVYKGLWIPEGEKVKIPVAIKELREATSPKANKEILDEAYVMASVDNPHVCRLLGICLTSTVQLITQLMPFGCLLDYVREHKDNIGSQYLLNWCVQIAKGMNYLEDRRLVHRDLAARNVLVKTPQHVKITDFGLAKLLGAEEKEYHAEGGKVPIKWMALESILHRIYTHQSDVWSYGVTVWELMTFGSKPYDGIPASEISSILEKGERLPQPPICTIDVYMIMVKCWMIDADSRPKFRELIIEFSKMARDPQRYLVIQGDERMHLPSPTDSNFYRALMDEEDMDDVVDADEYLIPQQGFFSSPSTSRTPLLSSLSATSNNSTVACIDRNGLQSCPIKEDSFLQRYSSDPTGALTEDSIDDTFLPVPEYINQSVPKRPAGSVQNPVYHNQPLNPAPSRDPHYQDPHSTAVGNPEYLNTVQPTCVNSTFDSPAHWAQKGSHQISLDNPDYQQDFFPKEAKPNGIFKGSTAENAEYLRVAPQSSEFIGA
Data set [3] has as its target T1, Epidermal growth factor receptor. Conditions: A549, at 1 µM.
The target is the same in data set [4].
For data set [5], the system named is A549. As to the kind of experiment: Cellular uptake in human A549 cells incubated for 1 hr followed by compound washout measured at 1 hr by HPLC-MS/MS analysis. It counts as ADME, cell-based. Conditions: a549, 1 h. In short, it runs like this: (§1)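 A549 cells (wild-type EGFR) exposed to 1 µM extracellular compound for 1 h; intracellular content quantified by HPLC-ESI-MS/MS immediately after or 8 h after removal of compound (drug-free incubation) as pmol/mg protein; converted to µM using average cell volume per mg protein estimated from equilibrium distribution of 3-O-methyl-D-[1-³H]glucose in A549 cells.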

The target in data set [6] is T1, Epidermal growth factor receptor. As to the kind of experiment: Inhibition of wild type EGFR autophosphorylation in human A549 cells incubated for 1 hr followed by compound washout measured at 1 hr by Western blot analysis. The class given is cell-based.
Data set [7] shares this target. As to the kind of experiment: Inhibition of wild type EGFR autophosphorylation in human A549 cells at 1 uM incubated for 1 hr followed by compound washout measured after 8 hrs by Western blot analysis. It counts as cell-based. Put shortly:
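A549 cells expressing wild-type EGFR treated 1 h with inhibitor at 1 µM, then washed with drug-free medium; EGFR autophosphorylation in intact cells read by Western blot 8 h after compound removal; percent inhibition as mean of at least two independent experiments ± SEM.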

Data set [8] concerns A549. As to the kind of experiment: Cellular uptake in human A549 cells incubated for 1 hr followed by compound washout measured after 8 hrs by HPLC-MS/MS analysis. The class given is ADME, cell-based. The note with it: a549, 1 h. Put shortly:
as §1

Data set [9] in a line: Stability of the compound in human A549 cell lysates up to 24 hrs in presence of cysteine. It counts as physicochemical. Conditions: a549, 24 h. In short, it runs like this: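 Compound incubated with A549 cell lysate plus molar excess of cysteine as trapping reagent; cysteine conjugate formation monitored by HPLC–MS for up to 24 h.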
For data set [10], the target named is T1, Epidermal growth factor receptor. The note with it: at 1 µM.

Compound `Brc1cccc(Nc2ncnc3ccc(NCCCN4CCCCC4)cc23)c1` showed a fraction unbound at 4 h, 1 µM in data set [1] of 0.077. For the same compound, the results for the IC50 in data set [2], in data set [4] and in data set [6] were 14.1 nM, 0.41 nM and 1.7 nM, respectively. Further, the inhibition is 95% in data set [3] and 90% in data set [7]. For the same compound, the Drug uptake in data set [5] was 324 µM; in data set [8], 105 µM.

The compound `O=C(CCCN1CCCCC1)Nc1ccc2ncnc(Nc3cccc(Br)c3)c2c1` yielded a fraction unbound at 4 h, 1 µM in data set [1] of 0.157. Moreover, the Stability result in data set [9] is on record as “Stable”. The IC50 was 13.5 nM in data set [2], 0.63 nM in data set [4] and 5.7 nM in [6]. In addition, the results for the inhibition in data set [3] and in data set [7] were 98% and 96%, respectively. Further, the Drug uptake in data set [5] came to 147 µM; in data set [8], 7.2 µM. Besides, the inhibition result in [10] is “inactive”.

For the compound `Nc1ccc2ncnc(Nc3cccc(Br)c3)c2c1`, the Drug uptake in [5] is 13 µM; in data set [8], less than 0.05 µM.

Take `CN(C)CCC(=O)Nc1ccc2ncnc(Nc3cccc(Br)c3)c2c1`: the Drug uptake in data set [5] is 26 µM; in [8], less than 0.05 µM.

In data set [1], `COc1cc2ncnc(Nc3ccc(F)c(Cl)c3)c2cc1OCCCN1CCOCC1` [GEFITINIB] came in with a fraction unbound at 4 h, 1 µM of 0.322. The Drug uptake in [5] worked out at 271 µM; in data set [8] it was 2.3 µM.

Consider `O=C(CCOc1ccccc1)Nc1ccc2ncnc(Nc3cccc(Br)c3)c2c1`, for which the Stability result in data set [9] is given as “Stable”. Moreover, the Drug uptake in [5] was found to be 72 µM; in data set [8], 0.7 µM.

Regarding `C=CC(=O)Nc1ccc2ncnc(Nc3cccc(Br)c3)c2c1`, the Drug uptake in data set [5] and in [8] was less than 0.05 µM in each case.

`O=C(COc1c(F)c(F)c(F)c(F)c1F)Nc1ccc2ncnc(Nc3cccc(Br)c3)c2c1`: the Stability entry in [9] is given as “Stable”. Moreover, the Drug uptake came to 240 µM in data set [5] and 3.6 µM in data set [8].
